A short description of data set [1]: Antitumor activity against mouse LL/2 cells inoculated in C57BL/6J mouse assessed as tumor growth inhibition at 100 mg/kg, ip administered for 12 days. In kind it is functional, Lewis lung carcinoma. The settings on record: time 12 day. Set-up: scale not given: the % may be the effect or the level left.
Data set [2] in a line: Antitumor activity against mouse LL/2 cells inoculated in C57BL/6J mouse assessed as reduction of tumor weight at 100 mg/kg, ip administered for 12 days and measured at day 14 (reference value: 1.2 +/- 0.3 g). In kind it is functional, Lewis lung carcinoma. The settings on record: time 12 day.
Data set [3] is described as follows: Toxicity in mouse LL/2 cells inoculated C57BL/6J mouse assessed as effect on body weight by measuring end body weight at 100 mg/kg, ip administered for 12 days and measured for every 2 days (reference value: 17.8 +/- 0.7 g). In kind it is organism-based. The conditions noted are these: in vivo, 288 h, time 12 day.
The subject of data set [4] is HL-60. In words: Induction of apoptosis in human HL-60 cells assessed as necrotic cells at 8 uM incubated for 24 hrs by propidium iodide and annexin-V FITC staining based FACS analysis (reference value: 0.5 %). In kind it is functional.
Data set [5] concerns HL-60. As to the kind of experiment: Induction of apoptosis in human HL-60 cells assessed as viable cells at 8 uM incubated for 24 hrs by propidium iodide and annexin-V FITC staining based FACS analysis (reference value: 92.05 %). In kind it is functional. The settings on record: read-out: Activity. Background: Flow cytometry measures light scatter and fluorescence of single cells or particles in a stream.

Data set [6] deals with Histone deacetylase 3 (Homo sapiens) (UniProt O15379). In words: Inhibition of HDAC3 in human HL-60 cells assessed as increase in Ac-H3 level at 0.5 to 2 uM incubated for 24 hrs by Western blot analysis. In kind it is cell-based. The conditions noted are these: dose 0.5-2 µM. Put shortly: (§1)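 Compound given to HL-60 cells for 24 h at the stated concentrations, then lysed. Acetyl-histone H3 and acetyl-α-tubulin levels were read by Western blot, with total H3, α-tubulin or β-actin as references.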

Another data set concerns the target Histone deacetylase 2 (Homo sapiens, UniProt Q92769). In words: Inhibition of HDAC2 in human HL-60 cells assessed as increase in Ac-H3 level at 0.5 to 2 uM incubated for 24 hrs by Western blot analysis. In kind it is cell-based. The settings on record: dose 0.5-2 µM. The procedure, abridged:
as §1
For orientation: A western blot detects proteins with antibodies after separation by electrophoresis.

For another data set, the target named is Histone deacetylase 1 (Homo sapiens, UniProt Q13547). In words: Inhibition of HDAC1 in human HL-60 cells assessed as increase in Ac-H3 level at 0.5 to 2 uM incubated for 24 hrs by Western blot analysis. In kind it is cell-based. The conditions noted are these: dose 0.5-2 µM. The procedure, abridged: as §1
The test system of data set [7] is HL-60. In words: Induction of apoptosis in human HL-60 cells assessed as cleavage of caspase-9 at 0.5 to 2 uM after 24 hrs Western blot analysis. In kind it is functional, cell-based. The settings on record: dose 0.5-2 µM. The procedure, abridged: (§2)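 HL-60 cells were treated for 24 h at the indicated concentrations, then analysed by Western blot. Blots were probed for cleavage of PARP and caspase-3, -8 and -9. Ac-H3, Ac-α-tubulin and β-actin were also detected, with β-actin as the loading reference.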

Data set [8] deals with HL-60. As to the kind of experiment: Induction of apoptosis in human HL-60 cells assessed as cleavage of caspase-8 at 0.5 to 2 uM after 24 hrs Western blot analysis. The settings on record: dose 0.5-2 µM. In kind it is functional, cell-based. The procedure, abridged: as §2
Data set [9] concerns HL-60. As to the kind of experiment: Induction of apoptosis in human HL-60 cells assessed as cleavage of caspase-3 at 0.5 to 2 uM after 24 hrs Western blot analysis. In kind it is functional, cell-based. The conditions noted are these: dose 0.5-2 µM. The procedure, abridged:
as §2

Data set [10] concerns HL-60. As to the kind of experiment: Induction of apoptosis in human HL-60 cells assessed as necrotic cells at 2 uM incubated for 24 hrs by propidium iodide and annexin-V FITC staining based FACS analysis (reference value: 0.3 %). In kind it is functional.
Data set [11] deals with HL-60. In words: Induction of apoptosis in human HL-60 cells assessed as cleavage of PARP at 0.5 to 2 uM after 24 hrs Western blot analysis. In kind it is functional, cell-based. The settings on record: dose 0.5-2 µM. Put shortly:
as §2

Data set [12] relates to HL-60. In words: Induction of apoptosis in human HL-60 cells assessed as late apoptotic cells at 2 uM incubated for 24 hrs by propidium iodide and annexin-V FITC staining based FACS analysis (reference value: 4.8 %). In kind it is functional.
In data set [13] the test system is HL-60. In words: Induction of apoptosis in human HL-60 cells assessed as early apoptotic cells at 2 uM incubated for 24 hrs by propidium iodide and annexin-V FITC staining based FACS analysis (reference value: 2.8 %). In kind it is functional.
In data set [14] the test system is HL-60. In words: Induction of apoptosis in human HL-60 cells assessed as necrotic cells at 1 uM incubated for 24 hrs by propidium iodide and annexin-V FITC staining based FACS analysis (reference value: 0.3 %). In kind it is functional.
For data set [15], the system named is HL-60. As to the kind of experiment: Induction of apoptosis in human HL-60 cells assessed as late apoptotic cells at 1 uM incubated for 24 hrs by propidium iodide and annexin-V FITC staining based FACS analysis (reference value: 4.8 %). In kind it is functional.
Data set [16] deals with HL-60. As to the kind of experiment: Induction of apoptosis in human HL-60 cells assessed as necrotic cells at 0.5 uM incubated for 24 hrs by propidium iodide and annexin-V FITC staining based FACS analysis (reference value: 0.3 %). In kind it is functional.
Data set [17] has as its system HL-60. In words: Induction of apoptosis in human HL-60 cells assessed as late apoptotic cells at 0.5 uM incubated for 24 hrs by propidium iodide and annexin-V FITC staining based FACS analysis (reference value: 4.8 %). In kind it is functional.
Data set [18] relates to HL-60. In words: Induction of apoptosis in human HL-60 cells assessed as necrotic cells at 1 uM incubated for 24 hrs by propidium iodide and annexin-V FITC staining based FACS analysis (reference value: 0.5 %). In kind it is functional.
The subject of data set [19] is HL-60. As to the kind of experiment: Induction of apoptosis in human HL-60 cells assessed as late apoptotic cells at 1 uM incubated for 24 hrs by propidium iodide and annexin-V FITC staining based FACS analysis (reference value: 4.2 %). In kind it is functional.
In data set [20] the test system is HL-60. In words: Induction of apoptosis in human HL-60 cells assessed as early apoptotic cells at 1 uM incubated for 24 hrs by propidium iodide and annexin-V FITC staining based FACS analysis (reference value: 2.9 %). In kind it is functional.

Structures are written as SMILES. Calls of active or inactive are those of the source. The rule behind the calls is not given here.

Data on three molecules can be found in ChEMBL document CHEMBL4673384, “Studying Histone Deacetylase Inhibition and Apoptosis Induction of Psammaplin A Monomers with Modified Thiol Group” (ACS Med Chem Lett, 2021).

Sequence of Histone deacetylase 1 (Q13547 whole entry): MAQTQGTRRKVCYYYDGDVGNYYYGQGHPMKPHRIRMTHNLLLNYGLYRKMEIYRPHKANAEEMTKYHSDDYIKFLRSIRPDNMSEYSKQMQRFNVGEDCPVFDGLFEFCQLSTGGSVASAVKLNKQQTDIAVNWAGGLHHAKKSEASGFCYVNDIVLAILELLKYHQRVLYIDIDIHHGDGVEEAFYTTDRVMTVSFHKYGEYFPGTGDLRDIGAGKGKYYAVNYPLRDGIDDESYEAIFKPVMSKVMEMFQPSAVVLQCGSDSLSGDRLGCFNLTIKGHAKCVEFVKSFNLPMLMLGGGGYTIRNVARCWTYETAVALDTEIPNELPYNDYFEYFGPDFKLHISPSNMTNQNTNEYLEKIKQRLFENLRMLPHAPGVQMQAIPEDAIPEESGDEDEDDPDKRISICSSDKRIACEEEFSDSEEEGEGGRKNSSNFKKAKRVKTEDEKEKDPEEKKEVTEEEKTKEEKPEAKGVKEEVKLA
Sequence of Histone deacetylase 2 (Q92769 whole entry): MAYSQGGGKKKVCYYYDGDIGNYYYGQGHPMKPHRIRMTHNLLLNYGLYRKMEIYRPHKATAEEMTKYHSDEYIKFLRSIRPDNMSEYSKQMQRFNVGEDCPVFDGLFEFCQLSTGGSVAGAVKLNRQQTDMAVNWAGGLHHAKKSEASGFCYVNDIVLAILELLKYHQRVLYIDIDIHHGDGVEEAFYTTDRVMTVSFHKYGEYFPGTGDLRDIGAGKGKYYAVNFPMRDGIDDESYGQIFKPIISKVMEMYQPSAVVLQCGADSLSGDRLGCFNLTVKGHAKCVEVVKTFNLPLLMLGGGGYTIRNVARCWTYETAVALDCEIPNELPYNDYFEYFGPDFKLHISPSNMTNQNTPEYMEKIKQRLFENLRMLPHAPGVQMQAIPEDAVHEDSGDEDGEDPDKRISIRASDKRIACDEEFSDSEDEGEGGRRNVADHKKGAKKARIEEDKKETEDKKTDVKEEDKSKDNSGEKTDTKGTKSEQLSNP
Sequence of Histone deacetylase 3 (Homo sapiens) (O15379 whole entry): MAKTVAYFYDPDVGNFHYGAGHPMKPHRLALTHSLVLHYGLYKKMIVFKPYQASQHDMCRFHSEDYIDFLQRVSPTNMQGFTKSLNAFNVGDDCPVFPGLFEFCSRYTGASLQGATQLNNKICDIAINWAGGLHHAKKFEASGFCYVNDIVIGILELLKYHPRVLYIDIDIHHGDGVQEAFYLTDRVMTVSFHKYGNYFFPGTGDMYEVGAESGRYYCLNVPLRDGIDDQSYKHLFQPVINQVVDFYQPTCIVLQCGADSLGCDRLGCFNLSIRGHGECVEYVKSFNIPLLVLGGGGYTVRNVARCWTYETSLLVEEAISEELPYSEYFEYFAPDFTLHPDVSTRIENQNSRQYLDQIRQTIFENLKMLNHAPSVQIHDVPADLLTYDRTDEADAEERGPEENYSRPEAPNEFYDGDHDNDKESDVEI

`O=C(NCCS)/C(Cc1ccc(O)c(Br)c1)=N/O`: the Activity came to 62% in [1], 0.5 g in [2], 16.9 g in data set [3] and 3.3% in the data set on HL-60 [4]. Besides, the viability at 8 µM in the data set with HL-60 [5] amounted to 68.3%.
For `O=C(CCNC(=O)/C(Cc1ccc(O)c(Br)c1)=N/O)NO`, the inhibition result (in [6]; on Histone deacetylase 2; on Histone deacetylase 1) was “Active” throughout. Also, the outcome in the data set with HL-60 [7], in the data set with HL-60 [8], in the data set on HL-60 [9] and with HL-60 [11] was Active. The Activity in the data set on HL-60 [10] worked out at 0.8%; in the data set with HL-60 [12] it was 21.9%; with HL-60 [13], 7.3%; with HL-60 [14] it was 0.5%; in the data set with HL-60 [15], 12.6%; in the data set on HL-60 [16], 0.2%. The Activity in the data set on HL-60 [17] is on record as 5.9%.
Consider `O=C(NCCSSCCNC(=O)/C(Cc1ccc(O)c(Br)c1)=N/O)/C(Cc1ccc(O)c(Br)c1)=N/O` [PSAMMAPLIN A], for which the Activity with HL-60 [18] came to 0.8%; with HL-60 [19], 7.8%; with HL-60 [20] it was 2.6%.
